Laboratory results reported in ChEMBL document CHEMBL1147748, “Overlapping, nonidentical binding sites of different classes of nonpeptide antagonists for the human gonadotropin-releasing hormone receptor” (J Med Chem, 2006).

Experiments:
[1] = target: Gonadotropin-releasing hormone receptor (Homo sapiens, UniProt P30968); assay: Displacement of [125I]-His5, D-Tyr6]GnRH from human wild type GnRHR
Method in brief: (§1)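 Human GnRH-R (wild type or site-directed point mutant) was transiently expressed in COS-7 cells by electroporation, with cells cultured 36-48 h before membranes were prepared. Membranes (5-20 µg per point) were incubated 2 h at room temperature with 0.3 nM tracer and varying competitor in HEPES pH 7.5, 150 mM NaCl, 0.1% BSA, then filtered and counted.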

[2] = target: Gonadotropin-releasing hormone receptor (Homo sapiens, UniProt P30968, W291F); assay: Displacement of [125I]-His5, D-Tyr6]GnRH from mutant GnRHR, GnRHR W291F
[3] = target: Gonadotropin-releasing hormone receptor (Homo sapiens, UniProt P30968, D293K); assay: Displacement of [125I]-His5, D-Tyr6]GnRH from mutant GnRHR, GnRHR D293K; method in brief: as §1
[4] = target: Gonadotropin-releasing hormone receptor (Homo sapiens, UniProt P30968, D293N); assay: Displacement of [125I]-His5, D-Tyr6]GnRH from mutant GnRHR, GnRHR D293N; method in brief: as §1
[5] = target: Gonadotropin-releasing hormone receptor (Homo sapiens, UniProt P30968, D293E); assay: Displacement of [125I]-His5, D-Tyr6]GnRH from mutant GnRHR, GnRHR D293E; method in brief: as §1
[6] = target: Gonadotropin-releasing hormone receptor (Homo sapiens, UniProt P30968, E295A); assay: Displacement of [125I]-His5, D-Tyr6]GnRH from mutant GnRHR, GnRHR E295A; method in brief: as §1
[7] = target: Gonadotropin-releasing hormone receptor (Homo sapiens, UniProt P30968, N305K); assay: Displacement of [125I]-His5, D-Tyr6]GnRH from mutant GnRHR, GnRHR N305K; method in brief: as §1
[8] = target: Gonadotropin-releasing hormone receptor (Homo sapiens, UniProt P30968, H306A); assay: Displacement of [125I]-His5, D-Tyr6]GnRH from mutant GnRHR, GnRHR H306A; method in brief: as §1
[9] = target: Gonadotropin-releasing hormone receptor (Homo sapiens, UniProt P30968, F313L); assay: Displacement of [125I]-His5, D-Tyr6]GnRH from mutant GnRHR, GnRHR F313L; method in brief: as §1
[10] = target: Gonadotropin-releasing hormone receptor (Homo sapiens, UniProt P30968, N315A); assay: Displacement of [125I]-His5, D-Tyr6]GnRH from mutant GnRHR, GnRHR N315A; method in brief: as §1
[11] = target: Gonadotropin-releasing hormone receptor (Homo sapiens, UniProt P30968, N315D); assay: Displacement of [125I]-His5, D-Tyr6]GnRH from mutant GnRHR, GnRHR N315D; method in brief: as §1
[12] = target: Gonadotropin-releasing hormone receptor (Homo sapiens, UniProt P30968, F272L); assay: Displacement of [125I]-His5, D-Tyr6]GnRH from mutant GnRHR, GnRHR F272L; method in brief: as §1
[13] = target: Gonadotropin-releasing hormone receptor (Homo sapiens, UniProt P30968, M24T); assay: Displacement of [125I]-His5, D-Tyr6]GnRH from mutant GnRHR, GnRHR M24T; method in brief: as §1
[14] = target: Gonadotropin-releasing hormone receptor (Homo sapiens, UniProt P30968, N27A); assay: Displacement of [125I]-His5, D-Tyr6]GnRH from mutant GnRHR, GnRHR N27A; method in brief: as §1
[15] = target: Gonadotropin-releasing hormone receptor (Homo sapiens, UniProt P30968, L112K); assay: Displacement of [125I]-His5, D-Tyr6]GnRH from mutant GnRHR, GnRHR L112K; method in brief: as §1
[16] = target: Gonadotropin-releasing hormone receptor (Homo sapiens, UniProt P30968, L117A); assay: Displacement of [125I]-His5, D-Tyr6]GnRH from mutant GnRHR, GnRHR L117A; method in brief: as §1
[17] = target: Gonadotropin-releasing hormone receptor (Homo sapiens, UniProt P30968, S118A); assay: Displacement of [125I]-His5, D-Tyr6]GnRH from mutant GnRHR, GnRHR S118A
[18] = target: Gonadotropin-releasing hormone receptor (Homo sapiens, UniProt P30968, K121A); assay: Displacement of [125I]-His5, D-Tyr6]GnRH from mutant GnRHR, GnRHR K121A; method in brief: as §1
[19] = target: Gonadotropin-releasing hormone receptor (Homo sapiens, UniProt P30968, S168I); assay: Displacement of [125I]-His5, D-Tyr6]GnRH from mutant GnRHR, GnRHR S168I
[20] = target: Gonadotropin-releasing hormone receptor (Homo sapiens, UniProt P30968, S186K); assay: Displacement of [125I]-His5, D-Tyr6]GnRH from mutant GnRHR, GnRHR S186K
[21] = target: Gonadotropin-releasing hormone receptor (Homo sapiens, UniProt P30968, Q189A); assay: Displacement of [125I]-His5, D-Tyr6]GnRH from mutant GnRHR, GnRHR Q189A; method in brief: as §1
[22] = target: Gonadotropin-releasing hormone receptor (Homo sapiens, UniProt P30968, Q189E); assay: Displacement of [125I]-His5, D-Tyr6]GnRH from mutant GnRHR, GnRHR Q189E; method in brief: as §1
[23] = target: Gonadotropin-releasing hormone receptor (Homo sapiens, UniProt P30968, Q189P); assay: Displacement of [125I]-His5, D-Tyr6]GnRH from mutant GnRHR, GnRHR Q189P
[24] = target: Gonadotropin-releasing hormone receptor (Homo sapiens, UniProt P30968, S203K); assay: Displacement of [125I]-His5, D-Tyr6]GnRH from mutant GnRHR, GnRHR S203K
[25] = target: Gonadotropin-releasing hormone receptor (Homo sapiens, UniProt P30968, S203P); assay: Displacement of [125I]-His5, D-Tyr6]GnRH from mutant GnRHR, GnRHR S203P
[26] = target: Gonadotropin-releasing hormone receptor (Homo sapiens, UniProt P30968, A50T); assay: Displacement of [125I]-His5, D-Tyr6]GnRH from mutant GnRHR, GnRHR A50T; method in brief: as §1
[27] = target: Gonadotropin-releasing hormone receptor (Homo sapiens, UniProt P30968, T51A); assay: Displacement of [125I]-His5, D-Tyr6]GnRH from mutant GnRHR, GnRHR T51A
[28] = target: Gonadotropin-releasing hormone receptor (Homo sapiens, UniProt P30968, E111A); assay: Displacement of [125I]-His5, D-Tyr6]GnRH from mutant GnRHR, GnRHR E111A; method in brief: as §1
[29] = target: Gonadotropin-releasing hormone receptor (Homo sapiens, UniProt P30968, L112A); assay: Displacement of [125I]-His5, D-Tyr6]GnRH from mutant GnRHR, GnRHR L112A; method in brief: as §1
[30] = target: Gonadotropin-releasing hormone receptor (Homo sapiens, UniProt P30968, Q208D); assay: Displacement of [125I]-His5, D-Tyr6]GnRH from mutant GnRHR, GnRHR Q208D

Gonadotropin-releasing hormone receptor (Homo sapiens, UniProt P30968), sequence (P30968 whole entry): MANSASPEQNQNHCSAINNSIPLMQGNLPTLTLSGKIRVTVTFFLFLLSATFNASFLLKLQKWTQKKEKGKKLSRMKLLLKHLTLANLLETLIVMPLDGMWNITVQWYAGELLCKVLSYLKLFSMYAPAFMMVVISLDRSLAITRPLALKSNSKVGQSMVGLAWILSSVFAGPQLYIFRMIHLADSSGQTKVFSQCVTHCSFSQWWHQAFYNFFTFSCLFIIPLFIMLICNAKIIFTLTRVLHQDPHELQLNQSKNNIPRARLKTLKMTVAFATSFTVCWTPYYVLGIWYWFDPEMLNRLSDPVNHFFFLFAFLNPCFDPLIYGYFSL
Gonadotropin-releasing hormone receptor (Homo sapiens, UniProt P30968, N315D), sequence (P30968 whole entry N315D): as the sequence (P30968 whole entry) above, with N315D counted along it
Gonadotropin-releasing hormone receptor (Homo sapiens, UniProt P30968, E111A), sequence (P30968 whole entry E111A): as the sequence (P30968 whole entry) above, with E111A counted along it
Gonadotropin-releasing hormone receptor (Homo sapiens, UniProt P30968, N305K), sequence (P30968 whole entry N305K): as the sequence (P30968 whole entry) above, with N305K counted along it
Gonadotropin-releasing hormone receptor (Homo sapiens, UniProt P30968, D293K), sequence (P30968 whole entry D293K): as the sequence (P30968 whole entry) above, with D293K counted along it
Gonadotropin-releasing hormone receptor (Homo sapiens, UniProt P30968, S118A), sequence (P30968 whole entry S118A): as the sequence (P30968 whole entry) above, with S118A counted along it
Gonadotropin-releasing hormone receptor (Homo sapiens, UniProt P30968, S186K), sequence (P30968 whole entry S186K): as the sequence (P30968 whole entry) above, with S186K counted along it
Gonadotropin-releasing hormone receptor (Homo sapiens, UniProt P30968, K121A), sequence (P30968 whole entry K121A): as the sequence (P30968 whole entry) above, with K121A counted along it
Gonadotropin-releasing hormone receptor (Homo sapiens, UniProt P30968, D293E), sequence (P30968 whole entry D293E): as the sequence (P30968 whole entry) above, with D293E counted along it
Gonadotropin-releasing hormone receptor (Homo sapiens, UniProt P30968, N315A), sequence (P30968 whole entry N315A): as the sequence (P30968 whole entry) above, with N315A counted along it
Gonadotropin-releasing hormone receptor (Homo sapiens, UniProt P30968, D293N), sequence (P30968 whole entry D293N): as the sequence (P30968 whole entry) above, with D293N counted along it
Gonadotropin-releasing hormone receptor (Homo sapiens, UniProt P30968, S168I), sequence (P30968 whole entry S168I): as the sequence (P30968 whole entry) above, with S168I counted along it
Gonadotropin-releasing hormone receptor (Homo sapiens, UniProt P30968, H306A), sequence (P30968 whole entry H306A): as the sequence (P30968 whole entry) above, with H306A counted along it
Gonadotropin-releasing hormone receptor (Homo sapiens, UniProt P30968, L112K), sequence (P30968 whole entry L112K): as the sequence (P30968 whole entry) above, with L112K counted along it

Q: Which IC50 [1] does the source give for `CC(C)C[C@H](NC(=O)[C@@H](Cc1ccc(O)cc1)NC(=O)[C@H](Cc1c[nH]cn1)NC(=O)[C@H](CO)NC(=O)[C@H](Cc1c[nH]c2ccccc12)NC(=O)[C@H](Cc1c[nH]cn1)NC(=O)[C@@H]1CCC(=O)N1)C(=O)N[C@@H](CCCN=C(N)N)C(=O)N1CCC[C@H]1C(=O)NCC(N)=O` here?
A: 8.1 nM

Q: What about the IC50 [2] of the same compound?
A: 60.1 nM

Q: What about the IC50 [3] of the same compound?
A: 4.8 nM

Q: What about the IC50 [4] of the same compound?
A: 4.7 nM

Q: And the IC50 [5]?
A: 6.1 nM

Q: And the IC50 [6]?
A: 1.9 nM

Q: What about the IC50 [7] of the same compound?
A: 12.4 nM

Q: And the IC50 [8]?
A: 50.6 nM

Q: And the IC50 [9]?
A: 5.6 nM

Q: What about the IC50 [10] of the same compound?
A: 0.8 nM

Q: And the IC50 [11]?
A: 1.5 nM

Q: What about the IC50 [12] of the same compound?
A: 4.4 nM

Q: What about the IC50 [13] of the same compound?
A: 4.9 nM

Q: And the IC50 [14]?
A: 5.8 nM

Q: What about the IC50 [15] of the same compound?
A: 3.5 nM

Q: What about the IC50 [16] of the same compound?
A: 4.1 nM

Q: What about the IC50 [17] of the same compound?
A: 3.3 nM

Q: What about the IC50 [18] of the same compound?
A: 267 nM

Q: And the IC50 [19]?
A: 3.8 nM

Q: And the IC50 [20]?
A: 4.1 nM

Q: What about the IC50 [21] of the same compound?
A: 2.4 nM

Q: What about the IC50 [22] of the same compound?
A: 16.7 nM

Q: What about the IC50 [23] of the same compound?
A: 1.9 nM

Q: What about the IC50 [24] of the same compound?
A: 3.1 nM

Q: And the IC50 [25]?
A: 5.4 nM

Q: What about the IC50 [26] of the same compound?
A: 3.6 nM

Q: And the IC50 [27]?
A: 3.1 nM

Q: What about the IC50 [28] of the same compound?
A: 4.6 nM

Q: What about the IC50 [29] of the same compound?
A: 2.5 nM

Q: What about the IC50 [30] of the same compound?
A: 10.1 nM

Q: Which results are given for `COc1c(C)cc(-c2[nH]c3ccc(C(C)(C)C(=O)N(CC(C)C)CC(C)C)cc3c2[C@H](C)CNCCc2ccccc2)cc1C`?
A: IC50 [1]: 17.7 nM; IC50 [2]: 6.8 nM; IC50 [3]: 56.1 nM; IC50 [4]: 32.6 nM; IC50 [5]: 27.2 nM; IC50 [6]: 11.2 nM; IC50 [7]: 3.7 nM; IC50 [8]: 23.3 nM; IC50 [9]: 623 nM; IC50 [10]: 47.1 nM; IC50 [11]: 49.3 nM; IC50 [12]: 16.9 nM; IC50 [13]: 57.1 nM; IC50 [14]: 8.8 nM; IC50 [15]: 24.2 nM; IC50 [16]: 4.8 nM; IC50 [17]: 46.8 nM; IC50 [18]: 82.3 nM; IC50 [19]: 15.2 nM; IC50 [20]: 13.1 nM; IC50 [21]: 10 nM; IC50 [22]: 15.7 nM; IC50 [23]: 10.8 nM; IC50 [24]: 14.6 nM; IC50 [25]: 41.4 nM; IC50 [26]: 17.8 nM; IC50 [27]: 15.8 nM; IC50 [28]: 5.4 nM; IC50 [29]: 22.4 nM; IC50 [30]: 16.2 nM
